Source: PubChem (Sanford-Burnham Center for Chemical Genomics)
CCR6 antag = CCR6 (human) receptor antagonism; CHO-K1 CCR6 PathHunter beta-arrestin, luminescence, CCL20-stimulated; P51684; inhibition, % at 20 µM; 340,000 compounds, 0.49% hits;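 active = compounds whose inhibition of the agonist-driven luminescence signal at 20 µM reaches about 50%, limit read from the data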;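 note: cells stimulated with CCL20 at 14 nM final; plate controls were DMSO with CCL20 for no effect and DMSO without agonist for full effect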
EBI2 antag = blocks human EBI2 receptor beta-arrestin signaling; 360,000 compounds, 0.81% hits; inhibition, % at 5 µM; EBI2 beta-arrestin recruitment, luminescence, 7a,25-OHC stimulated; AID 651636; P32249; in the data active = inhibition above about 38%;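 note: enzyme fragment complementation signal reports receptor beta-arrestin coupling in cells; 0% = agonist plus DMSO wells and 100% = wells without agonist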
Target sequence (P32249 whole entry, looked up, the tested form may be a part): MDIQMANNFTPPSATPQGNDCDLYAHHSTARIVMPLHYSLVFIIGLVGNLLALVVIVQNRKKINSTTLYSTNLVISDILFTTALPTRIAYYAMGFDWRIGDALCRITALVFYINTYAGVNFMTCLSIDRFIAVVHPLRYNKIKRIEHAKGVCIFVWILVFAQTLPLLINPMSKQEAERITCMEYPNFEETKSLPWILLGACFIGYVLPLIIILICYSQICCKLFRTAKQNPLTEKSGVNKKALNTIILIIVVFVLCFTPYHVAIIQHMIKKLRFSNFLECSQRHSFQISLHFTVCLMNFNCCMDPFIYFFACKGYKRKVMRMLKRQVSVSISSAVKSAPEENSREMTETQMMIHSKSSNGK
APJ ag = activates the human apelin receptor APJ; 330,000 compounds, 0.11% hits; CHO-K1 APJ PathHunter beta-arrestin, luminescence; 0% DMSO wells, 100% apelin; P35414; activation, % at 20 µM; AID 2520;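 active = activation more than six SD over the plate average, tested at 20 µM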;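 note: 0% = DMSO alone and 100% = apelin-13 at 10 nM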
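assay system = CHO-K1 APJ beta-arrestin complementation cell line | input = cell density 1000 per well | dosing = compound 20 µM once, DMSO 1% | timing = compound 90 min 25 °C, reagent 1 h | measured by = luminescence from split beta-galactosidase complementation, Galacton Star/Emerald II substrate | read-out basis = APJ agonist activity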
CXCR6 block = blocks human CXCR6 beta-arrestin recruitment; O00574; CHO-K1 PathHunter CXCR6 beta-arrestin, luminescence; inhibition, % at 20 µM; 360,000 compounds, 0.36% hits; in the data active = inhibition above about 34%, passing the limit was not always enough;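 note: antagonist mode with CXCL16 agonist at 10 nM final; 0% = 10 nM CXCL16 with DMSO and 100% = unstimulated wells without agonist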
APJ antag = antagonists of human APJ apelin receptor; CHO-K1 APJ beta-arrestin complementation, luminescence; inhibition, % at 20 µM; 330,000 compounds, 0.32% hits; AID 2521; P35414;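 active = inhibition above about 40% at 20 µM, limit read from the data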;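 note: cells challenged with 10 nM apelin-13 agonist together with compound; plate controls were apelin-13 plus DMSO wells for no effect and DMSO wells lacking apelin-13 for full effect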
CXCR6 antag conf = confirmation of human CXCR6 receptor antagonists | shares compounds with CXCR6 block | CHO-K1 CXCR6 PathHunter beta-arrestin, luminescence | inhibition, % at 20 µM | 700 compounds, 65% hits;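 active = mean inhibition over four retests above 40%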;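 note: receptor stimulated with 10 nM CXCL16 agonist; beta-galactosidase fragment complementation upon beta-arrestin recruitment to receptor; plate controls were CXCL16 plus DMSO for no effect and DMSO without CXCL16 for full effect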
* marks the source's active call; other numbers are inactive results; · = not tested or not shown. Sampled rows, rich in hits. Any-hit rate of the full collection: about 1.5%.

SMILES | CCR6 antag | EBI2 antag | APJ ag | CXCR6 block | APJ antag | CXCR6 antag conf
CCOC(=O)c1c(C)oc2c1c(C=NCc1ccccn1)c(O)c1ccccc12 | 77* | 42 | · | 98* | · | 64*
NC(=O)N=Nc1c(O)[nH]c2ccc([N+](=O)[O-])cc12 | 18 | -5 | 0 | 3 | -1 | ·
CCc1nc2c(OCCC3CCCCC3)cccn2c1N(C)C(=O)c1ccc(OC)cc1 | · | 22 | · | 45* | · | 6
NC(=O)OCC(O)COc1ccc(Cl)cc1 (stereo unspecified) | 14 | 4 | 10 | -1 | -5 | ·
CC(=O)Oc1ccccc1Cn1c(C)c(C(=O)N(C)Cc2ccc(F)cc2)sc1=O | · | 4 | · | -1 | · | ·
NC(=S)NN=C1c2cc(Cl)ccc2-c2c1cc(Cl)cc2[N+](=O)[O-] | 76* | 11 | · | 43* | · | 59*
N#CC(C#N)=C1C=CC=CN1/C(=C\c1ccco1)C(=O)c1ccccc1 | 100* | 78* | · | 98* | · | 105*
CC1C(=O)N(Cc2cn(CC3CCCCC3)nn2)CCS(=O)(=O)N1Cc1ccc(-c2ccc(Cl)cc2)cc1 (stereo unspecified) | · | 16 | · | 0 | · | ·
COc1ccc(-c2csc(N3C(=O)CNC3=S)n2)cc1 | 60* | -10 | · | 43* | · | 24
CCCn1c(Nc2nc3ccccc3n2C)nc2ccccc21 | 84* | -10 | 2 | 70* | 8 | 5
CN(Cc1ccccc1)C(=O)COc1cc(Cl)ccc1Cl | 20 | 6 | 0 | -2 | 18 | ·
COc1cccc(CN2CCC2(C)C(=O)Nc2ccc(C)c(O)c2)c1F (stereo unspecified) | · | -1 | · | -8 | · | ·
COc1ccc(N2C(=O)CC(Sc3n[nH]c(-c4cccc(C)c4)n3)C2=O)cc1 (stereo unspecified) | 4 | 6 | -1 | -1 | 4 | ·
COc1ccc(N2CCN(C(=O)CNC(=O)Cn3cnc4sc(C)c(C)c4c3=O)CC2)cc1 | 8 | 4 | 0 | -2 | 15 | ·
CCCCC1Cc2[nH]c(=S)[nH]c(=O)c2C(c2ccc(F)cc2)O1 (stereo unspecified) | · | -3 | · | 4 | · | ·
COc1cc2c(cc1OC)CN(C(=O)CSc1nc(N)c(C#N)cc1C#N)CC2 | -16 | -3 | -3 | 46* | 6 | 4
CCOc1cc(S(=O)(=O)N2CC=C(c3ccc(F)cc3)CC2)c(OCC)cc1-n1cnnn1 | 8 | 6 | -8 | 10 | 5 | ·
CC1=C(CO)C(=O)OC([C@@H](C)C2CC[C@H]3C4C[C@H]5O[C@]56[C@@H](O)C=CC(=O)[C@]6(C)C4CC[C@]23C)C1 (stereo partly specified) | 41 | 55* | · | 44* | · | 48*
Fc1ccc(CNC(=S)Nc2ccccc2Cl)cc1 | -7 | -10 | -1 | 47* | -4 | 9
O=C(NC(=S)N1CCN(c2c(Cl)cccc2[N+](=O)[O-])CC1)c1cccs1 | 45 | 13 | -3 | 38* | 7 | 35
O=C(c1ccccc1)c1ccccc1N1C(=O)C=CC1=O | · | 4 | 1 | 74* | 27 | 16
O=C(Nc1ccccc1)c1nnsc1S(=O)c1ccc(Cl)cc1 (stereo unspecified) | 101* | 27 | -4 | 89* | 21 | 97*
Cc1onc(-c2c(Cl)cccc2Cl)c1C(=O)c1c[nH]c(C(=O)NCCCN2CCOCC2)c1 | 4 | -5 | 0 | 2 | 9 | ·
COc1ccc(-c2c(C(=O)c3ccccc3)[nH]c(N)c2C(=O)c2ccccc2)cc1OC | · | 3 | · | 42* | · | 41*
O=C(C1=C(O)C(=O)N(CCN2CCOCC2)C1c1cccc(O)c1)c1cc2ccccc2o1 (stereo unspecified) | 7 | 5 | -2 | -2 | 24 | ·
SMILES | CCR6 antag | EBI2 antag | APJ ag | CXCR6 block | APJ antag | CXCR6 antag conf
O=c1[nH]c(SCc2ccc(Cl)cc2)nc2ccccc12 | -9 | -3 | -3 | 82* | 19 | 15
CC1(C(=O)NS(=O)(=O)c2ccccc2)CCN1C(=O)Cc1cccs1 (stereo unspecified) | · | -7 | · | -8 | · | ·
S=C(Nc1ccccc1)c1ccccn1 | · | 0 | -7 | 56* | 9 | 79*
Cc1ccc(F)cc1CNC(=O)C1CCC(=O)N(C2CC2)C1 (stereo unspecified) | -1 | -8 | -6 | 38* | -2 | -5
O=C1N=C(N2CCCCC2)S/C1=C\c1ccncc1 | 2 | 2 | 1 | -2 | 1 | ·
Cc1ccc(O)c(C(=O)CC(=O)c2ccc(Cl)cc2)c1 | 65* | -2 | · | 42* | · | 45*
